Converted amounts (≈) assume the structure as drawn.
Assays:
Candida albicans [1] = experiment: Antimicrobial activity against sCandida albicans assessed as drug level causing growth inhibition on silica gel TLC plate after 24 hrs; format: functional
How it was run: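 Agar overlay bioautography: 10 µL of geometric dilutions from 5 mg/mL stocks were spotted on Si gel 60 F254 glass TLC plates. Plates were developed in petroleum ether-EtOAc (1:1) and dried, then overlaid with about 1 mm of molten malt agar carrying about 107 yeast cells/mL. Plates were incubated overnight at 30 °C, moist, then sprayed with MTT (2.5 mg/mL). The read-out was the minimal amount (µg) giving clear spots on purple, with a nystatin reference.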

Cladosporium cucumerinum [2] = experiment: Antimicrobial activity against Cladosporium cucumerinum assessed as drug level causing growth inhibition on silica gel TLC plate after 2-3 days
Cladosporium cucumerinum [3] = experiment: Antimicrobial activity against Cladosporium cucumerinum after 24 hrs by agar dilution method; format: functional
How it was run: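 Geometric dilutions were made in DMSO from 3 mg/mL DMSO stocks and added to Sabouraud agar in sealed 24-well plates, with final DMSO ≤2%. A distilled-water suspension of C. cucumerinum was spread over the agar and incubated 24 h at 30 °C. The read-out was MIC (µg/mL), the average of duplicates, with no-compound growth controls and a nystatin reference.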

Aedes aegypti = experiment: Larvicidal activity against Aedes aegypti assessed as drug level required to kill instar II larvae after 24 hrs; format: functional
How it was run: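 Geometric dilutions were made from 5 mg/mL DMSO stocks and added to tubes holding about 20 instar II A. aegypti larvae in tap water, to a final volume of 10 mL. Tubes were kept in darkness at 26-28 °C for 24 h. Larval lethality was scored under lab light, in duplicate.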

Candida albicans [4] = experiment: Antimicrobial activity against Candida albicans after 24 hrs by agar dilution method; format: functional, organism-based

Compound | Activity (Candida albicans [1]) [µg] | Activity (Cladosporium cucumerinum [2]) [µg] | MIC (Cladosporium cucumerinum [3]) [µg/mL] | Activity (Aedes aegypti) [µg/mL] | MIC (Candida albicans [4]) [µg/mL]
CC(C)=CCCC(C)(O)/C=C\c1cc(O)ccc1O (stereo not drawn) | >50 | 5 | 15 (≈ 57.2 µM) | >50 | –
COC(=O)CCc1cc(OC)c(OC)cc1OC | >50 | 5 | 15 (≈ 59 µM) | 12.5 | –
C/C=C\c1cc(OC)c(OC)cc1OC [CIS-ASARONE] | – | – | – | 25 | –
CC1=CC(=O)c2c(O)cccc2C1=O [PLUMBAGIN] | – | – | – | 3 | –
NYSTATIN | 0.1 | – | 1 | – | 1

From ChEMBL document CHEMBL1154555, “Antifungal and larvicidal compounds from the root bark of Cordia alliodora” (2000)
